The test system of data set [1] is CCRF-CEM. The data set is described as follows: Selectivity ratio of IC50 for vinblastine-resistant human CCRF-CEM cells to IC50 for human CCRF-CEM cells. It is filed as functional. Summed up: (§1)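 Fold resistance: IC50 in the taxol- or vinblastine-resistant CCRF-CEM subline divided by the IC50 in parent CCRF-CEM.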
Data set [2] concerns MX1. As to the kind of experiment: Cytotoxicity against human MX1 cells after 72 hrs by SRB assay. It is filed as functional, cell-based. Particulars: MX1, 72 h. Summed up:
(§2)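 Solid tumour cells (breast MX-1, colon HCT116) exposed for 72 h. Growth measured by SRB assay. IC50 obtained by median-effect plot from six or seven concentrations, in duplicate or triplicate.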

A further data set has as its system NCI-H1299. As to the kind of experiment: Induction of DNA interstrand cross linking in 20 Gy irradiated human H1299 cells at 10 uM after 1 hr by comet assay. It is filed as functional. Summed up: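 H1299 cells (2 × 10^5) plated and grown for 32 h at 37 °C in 5% CO2, then drug-treated for 1 h. Cells given 20 Gy irradiation and embedded in 1.2% low-melting agarose for a modified comet assay under subdued light. Tail moment scored in 100 cells. Cross-linking % = [1 − (TMdi−TMcu)/(TMci−TMcu)] × 100. Three experiments, mean ± SD.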

The nature of data set [3]: Cytotoxicity against human H1299 cells. It is filed as functional, cell-based. Particulars: NCI-H1299.
Data set [4] can be described thus: Chemical stability assessed as half life at 1 mg in DMSO/Tween 80/normal saline solution. It is filed as physicochemical. Summed up: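 1 mg of compound held in i.v. vehicle (DMSO/Tween 80/normal saline, 0.5:0.4:1.6 v/v/v). Degradation followed by silica TLC (CHCl3/MeOH 10:1) and confirmed by reversed-phase HPLC.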
Data set [5] relates to CCRF-CEM. As to the kind of experiment: Cytotoxicity against vinblastine-resistant human CCRF-CEM cells after 72 hrs by XTT assay. It is filed as functional, cell-based. In a few lines: (§3)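 Leukaemic CCRF-CEM cells and their taxol- and vinblastine-resistant sublines exposed for 72 h. XTT assay read at 450 and 630 nm after 6 h with phenazine methosulfate-XTT at 37 °C. IC50 obtained by the median-effect principle from six or seven concentrations, in duplicate or triplicate.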

In data set [6] the test system is Mus musculus. The data set is described as follows: Toxicity against human MX1 cells xenografted mouse assessed as body weight loss at 100 mg/kg, iv administered in Q2D x 5 schedule. The settings on record: in vivo. It is filed as organism-based. Also on record: dose 100 mg/kg, route intravenous. In a few lines: (§4)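 Nude nu/nu male mice (8 weeks or older, 22 g or more) carrying xenografts, given i.v. tail-vein injections in DMSO/Tween 80/saline vehicle, n = 3. Host toxicity taken as body weight change from the initial pretreatment weight, tracked through and after dosing.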

The test system of another data set is HCT-116. The data set is described as follows: Cytotoxicity against human HCT116 cells after 72 hrs by SRB assay. It is filed as functional, cell-based. The settings on record: HCT-116, 72 h. In a few lines: as §2
Data set [7] relates to MX1. As to the kind of experiment: Antitumor activity in human MX1 cells xenografted mouse assessed as complete tumor remission at 100 mg/kg, iv administered in Q2D x 5 schedule. It is filed as functional, organism-based. Also noted: dose 100 mg/kg.
The nature of data set [8]: Stability in rat plasma assessed as half life at 5 ug/mL by HPLC. It is filed as ADME, cell-free. Summed up:
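Rat plasma (100 µL, 5 µg/mL compound) deproteinised with acetonitrile (1:2), centrifuged at 10,000 g for 10 min and filtered. Analysed by HPLC on methanol:10 mM NaH2PO4 (60:40, pH 3.0) at 0.8 mL/min, UV 266 nm, quantified by peak area. Detection limit 20 ng/mL; n = 4.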

For data set [9], the system named is CCRF-CEM. As to the kind of experiment: Selectivity ratio of IC50 for taxol-resistant human CCRF-CEM cells to IC50 for human CCRF-CEM cells. It is filed as functional. Summed up:
as §1

Data set [10] has as its system CCRF-CEM. As to the kind of experiment: Cytotoxicity against taxol-resistant human CCRF-CEM cells after 72 hrs by XTT assay. It is filed as functional, cell-based. Summed up: as §3
A further data set deals with U-87 MG. As to the kind of experiment: Antitumor activity in human U87 MG cells xenografted mouse at 100 mg/kg, iv administered in Q2D x 5 schedule. Also noted: dose 100 mg/kg. Particulars: U-87MG ATCC. It is filed as functional, organism-based.
In data set [11] the test system is CCRF-CEM. The data set is described as follows: Cytotoxicity against human CCRF-CEM cells after 72 hrs by XTT assay. It is filed as functional, cell-based. Summed up: as §3
For data set [12], the system named is Mus musculus. The data set is described as follows: Toxicity against human U87 MG cells xenografted mouse assessed as body weight loss at 100 mg/kg, iv administered in Q2D x 5 schedule. It is filed as organism-based, U-87MG ATCC. Also on record: dose 100 mg/kg, route intravenous. The settings on record: in vivo. Summed up: as §4

Calls of active or inactive are those of the source. The rule behind the calls is not given here.

`Cc1ccc(Nc2c3ccccc3nc3c(C)cccc23)cc1NC(=O)Nc1ccc(N(CCCl)CCCl)cc1`: the “Ratio IC50” value is reported as 1.64 with CCRF-CEM [1] and 1.18 in the data set on CCRF-CEM [9]. Besides, the IC50 turned out to be 240 nM with MX1 [2]; 510 nM in [3]; 128 nM with CCRF-CEM [5]; 437 nM in the data set with HCT-116; 91.8 nM in the data set on CCRF-CEM [10]; 77.8 nM in the data set on CCRF-CEM [11]. Besides, the values for the Activity in the data set with NCI-H1299, in the data set with Mus musculus [6] and with Mus musculus [12] were 39.2%, 10% and 15%, respectively. The half-life in data set [4] is 55 days. Moreover, the outcome in the data set on MX1 [7] and in the data set on U-87 MG was Active. The half-life at 5 ug/mL in [8] was 2.26 days.
